For 16 compounds, IC50 results are on record in ChEMBL document CHEMBL1141228, “Conformationally constrained CCK4 analogues incorporating IBTM and BTD beta-turn mimetics” (J Med Chem, 2005).

Bounds are passed on as bounds.

The target of assay [1] is T1, Cholecystokinin receptor type A (Rattus norvegicus, UniProt P30551).
T1 sequence (P30551 whole entry): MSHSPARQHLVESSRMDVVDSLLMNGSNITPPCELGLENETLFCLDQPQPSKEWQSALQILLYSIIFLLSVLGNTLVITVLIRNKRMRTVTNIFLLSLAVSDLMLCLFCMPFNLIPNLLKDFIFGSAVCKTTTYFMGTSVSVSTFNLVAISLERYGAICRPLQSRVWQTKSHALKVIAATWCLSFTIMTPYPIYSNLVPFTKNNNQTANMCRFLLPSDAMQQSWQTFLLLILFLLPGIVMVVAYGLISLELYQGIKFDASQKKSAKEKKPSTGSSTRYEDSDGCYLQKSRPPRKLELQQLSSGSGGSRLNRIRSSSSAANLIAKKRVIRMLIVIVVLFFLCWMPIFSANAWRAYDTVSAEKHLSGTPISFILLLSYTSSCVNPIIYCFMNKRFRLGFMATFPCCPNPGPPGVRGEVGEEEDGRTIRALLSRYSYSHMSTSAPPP
As to the kind of experiment: Displacement of [3H]propionylCCK8 from rat pancreatic CCK1. In outline: (§1)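 Binding run on rat tissue homogenates: pancreas for CCK1, cerebral cortex for CCK2. Seven concentrations of test compound, each in duplicate. Values are means or mean ± SEM of at least three experiments.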

Assay [2] concerns the target T2, Gastrin/cholecystokinin type B receptor (Rattus norvegicus, UniProt P30553).
T2 sequence (P30553 whole entry): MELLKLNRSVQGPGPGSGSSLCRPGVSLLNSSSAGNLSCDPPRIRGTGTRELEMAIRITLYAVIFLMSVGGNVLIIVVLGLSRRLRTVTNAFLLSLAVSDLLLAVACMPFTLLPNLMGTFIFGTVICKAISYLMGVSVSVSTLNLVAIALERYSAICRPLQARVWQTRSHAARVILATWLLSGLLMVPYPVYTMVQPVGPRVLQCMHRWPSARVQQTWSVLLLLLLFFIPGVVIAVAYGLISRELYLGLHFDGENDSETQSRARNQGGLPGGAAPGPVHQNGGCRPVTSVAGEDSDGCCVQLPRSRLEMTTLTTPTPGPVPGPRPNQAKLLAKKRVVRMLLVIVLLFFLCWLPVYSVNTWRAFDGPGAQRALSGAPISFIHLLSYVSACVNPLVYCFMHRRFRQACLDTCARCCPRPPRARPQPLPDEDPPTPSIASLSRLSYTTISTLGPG
As to the kind of experiment: Displacement of [3H]propionylCCK8 from rat cerebral cortex CCK2. The assay is classed as tissue-based. In short, it runs like this:
as §1

The target of another assay is T3, Cholecystokinin receptor (Rattus norvegicus, UniProt P30551+P30553).
T3 sequence (P30551 whole entry): T1 sequence (P30551 whole entry)
T3 sequence (P30553 whole entry): T2 sequence (P30553 whole entry)
As to the kind of experiment: Antagonizing activity of CCK8 induced amylase secretion from rat pancreatic acini. In short, it runs like this:
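Rat pancreas digested with collagenase (70 U/mL) in three 10-min incubations at 37 °C under O2 to give dispersed acini. Acini incubated 30 min at 37 °C under pure O2 with agitation, 0.1 nM CCK8 as stimulus, test compound at increasing concentrations. Amylase measured by kit; release expressed as percent of acinar amylase; percent inhibition computed against vehicle control; IC50 derived.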

Broadly, the IC50 is the concentration that gives 50% inhibition. On to `CC(C)(C)OC(=O)N[C@H](Cc1c[nH]c2ccccc12)C(=O)N[C@H]1CC[C@@H]2SC[C@@H](C(=O)N[C@H](Cc3ccccc3)C(N)=O)N2C1=O`, for which the results for the IC50 in assay [1] and in assay [2] were more than 1 µM and more than 10 µM, respectively.

Regarding `COC(=O)[C@H](Cc1ccccc1)NC(=O)[C@@H]1Cc2c([nH]c3ccccc23)[C@H]2C[C@H](NC(=O)[C@H](Cc3c[nH]c4ccccc34)NC(=O)OC(C)(C)C)C(=O)N21`, the IC50 in assay [1] and in assay [2] was more than 10 µM each time.

On to `CC(C)(C)OC(=O)N[C@H](Cc1c[nH]c2ccccc12)C(=O)N[C@@H]1C[C@H]2c3[nH]c4ccccc4c3C[C@H](C(=O)N[C@@H](Cc3ccccc3)C(N)=O)N2C1=O`, for which the values for the IC50 (in assay [1]; in assay [2]; against Cholecystokinin receptor) were 0.0259 µM, more than 10 µM and 0.829 µM, respectively.

Consider `COC(=O)[C@@H](Cc1ccccc1)NC(=O)[C@@H]1Cc2c([nH]c3ccccc23)[C@H]2C[C@H](NC(=O)[C@@H](Cc3c[nH]c4ccccc34)NC(=O)OC(C)(C)C)C(=O)N21`, for which the IC50 in assay [1] and in assay [2] was more than 10 µM throughout.

As to `CC(C)(C)OC(=O)N[C@@H](Cc1c[nH]c2ccccc12)C(=O)N[C@H]1CC[C@@H]2SC[C@@H](C(=O)N[C@@H](Cc3ccccc3)C(N)=O)N2C1=O`, the IC50 is more than 1 µM in assay [1] and more than 10 µM in assay [2].

`CC(C)(C)OC(=O)N[C@H](Cc1c[nH]c2ccccc12)C(=O)N[C@H]1C[C@@H]2c3[nH]c4ccccc4c3C[C@@H](C(=O)N[C@@H](Cc3ccccc3)C(N)=O)N2C1=O`: the IC50 was 0.817 µM in assay [1] and more than 10 µM in assay [2].

On to `CC(C)(C)OC(=O)N[C@@H](Cc1c[nH]c2ccccc12)C(=O)N[C@H]1CC[C@@H]2SC[C@@H](C(=O)N[C@H](Cc3ccccc3)C(N)=O)N2C1=O`, for which the IC50 in assay [1] was more than 1 µM; in assay [2], more than 10 µM.

As to `O=C(N[C@H]1C[C@@H]2c3[nH]c4ccccc4c3C[C@@H](C(=O)N[C@@H](Cc3ccccc3)C(=O)O)N2C1=O)OCc1ccccc1`, the IC50 in assay [2] is more than 10 µM.

Take `CC(C)(C)OC(=O)N[C@@H](Cc1c[nH]c2ccccc12)C(=O)N[C@H]1C[C@@H]2c3[nH]c4ccccc4c3C[C@@H](C(=O)N[C@H](Cc3ccccc3)C(N)=O)N2C1=O`: the IC50 was more than 1 µM in assay [1] and 0.524 µM in assay [2].

Regarding `CC(C)(C)OC(=O)N[C@@H](Cc1c[nH]c2ccccc12)C(=O)N[C@@H]1C[C@H]2c3[nH]c4ccccc4c3C[C@H](C(=O)N[C@@H](Cc3ccccc3)C(N)=O)N2C1=O`, the values for the IC50 (in assay [1]; in assay [2]; against Cholecystokinin receptor) were 0.0549 µM, more than 10 µM and 0.13 µM, respectively.

For the compound `CC(C)(C)OC(=O)N[C@H](Cc1c[nH]c2ccccc12)C(=O)N[C@@H]1C[C@H]2c3[nH]c4ccccc4c3C[C@H](C(=O)N[C@H](Cc3ccccc3)C(N)=O)N2C1=O`, the IC50 in assay [1] is 0.582 µM; in assay [2] it was more than 10 µM.

Regarding `CSCC[C@H](NC(=O)[C@H](Cc1c[nH]c2ccccc12)NC(=O)OC(C)(C)C)C(=O)N[C@@H](CC(=O)O)C(=O)N[C@@H](Cc1ccccc1)C(N)=O`, the IC50 in assay [1] was 1.8 µM.

For the compound `CC(C)(C)OC(=O)N[C@H](Cc1c[nH]c2ccccc12)C(=O)N[C@H]1CC[C@@H]2SC[C@@H](C(=O)N[C@@H](Cc3ccccc3)C(N)=O)N2C1=O`, the IC50 was more than 1 µM in assay [1] and more than 10 µM in assay [2].

Consider `CC(C)(C)OC(=O)N[C@@H](Cc1c[nH]c2ccccc12)C(=O)N[C@H]1C[C@@H]2c3[nH]c4ccccc4c3C[C@@H](C(=O)N[C@@H](Cc3ccccc3)C(N)=O)N2C1=O`, for which the figures for the IC50 in assay [1] and in assay [2] were 0.625 µM and more than 10 µM, respectively.

For `CC(C)(C)OC(=O)N[C@@H](Cc1c[nH]c2ccccc12)C(=O)N[C@@H]1C[C@H]2c3[nH]c4ccccc4c3C[C@H](C(=O)N[C@H](Cc3ccccc3)C(N)=O)N2C1=O`, the figures for the IC50 in assay [1] and in assay [2] were more than 1 µM and more than 10 µM, respectively.

Take `CC(C)(C)OC(=O)N[C@H](Cc1c[nH]c2ccccc12)C(=O)N[C@H]1C[C@@H]2c3[nH]c4ccccc4c3C[C@@H](C(=O)N[C@H](Cc3ccccc3)C(N)=O)N2C1=O`: the IC50 in assay [1] was more than 1 µM; in assay [2], 0.938 µM.
